Measured values from publication PMC8969127 (Molecular Pharmacology, 2022).
Entries after “also recorded” stand apart in the source; their conditions may differ. Where two headings read alike, the source gives them in different places.

Legend:
CatSper [1] = molecular target: T1, CatSper (Homo sapiens, UniProt Q7RTX7+Q86XQ3+Q8NEC5+Q96P56); conditions: read-out: EC50, rapid-mixing calcium fluorimetry; ref Strunker et al., 2011; cited from earlier work
CatSper [2] = molecular target: T1, CatSper; conditions: read-out: EC50, patch-clamp electrophysiology; ref Lishko et al., 2011; cited from earlier work
CatSper [3] = molecular target: T1, CatSper; experiment: Human sperm calcium influx assay, activation; format: cell-based; conditions: for Emax: read-out: Emax, %, Steroid Alone; for effect on [Ca2+]i as activator: concentrations up to 10 µM
In short: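 Semen from healthy donors was liquefied at 37 °C, washed twice in low pH/low K+ buffer (pH 6.7, 0.2 mM CaCl2), then loaded with 10 µM Fluo-4-AM plus 1 mM probenecid, 30 min, room temperature, dark. On FLIPR, buffer was added first, then openers 2 min later. Fluorescence was read for 7 min at 2-s intervals. EC50 came from 8-point, 3-fold dilutions in duplicate, peak height, four-parameter fit. Emax is relative to 3 µM progesterone. Activators were retested with 30 µM mibefradil.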

CatSper [4] = molecular target: T1, CatSper; experiment: Activator concentration-response curves in the presence of increasing inhibitor; format: cell-based
In short: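 Washed human donor sperm in low pH/low K+ buffer (pH 6.7) were loaded with 10 µM Fluo-4-AM plus 1 mM probenecid, 30 min, room temperature, dark. FLIPR read: ex 470–495/em 515–575 nm. Activator concentration-response curves were run with increasing concentrations of competitive antagonist, added 2 min before the activator. Activator EC50 values were taken from maximal peak height (four-parameter fit). pKB came from Schild regression.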

CatSper [5] = molecular target: T1, CatSper; format: cell-based; conditions: for IC50: human sperm
human sperm = experiment: Computer-assisted sperm analysis; format: cell-based; conditions: CASA, human sperm, up to 30 µM
In short: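 Donor semen was liquefied ≥40 min at 37 °C, then swim-up in HAM's F10 for 1 h at 37 °C, 5% CO2. Cells were adjusted to 10x10^6/mL and capacitated in HAM's F10 with 5% BSA and 15 mM NaHCO3 at 37 °C, 5% CO2, with test compound or DMSO. HAM was induced with 100 nM progesterone or 100 nM PGE1. CASA at 37 °C used ≥10 fields, ≥200 cells. Motility classes came from VAP/VSL/VCL-derived LIN and STR, normalized to vehicle controls, ≥3 experiments.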

[6] = pEC50, calcium influx, Steroid Alone, human sperm, mean ±SD
[7] = Schild pKB, opener PGE1, mean ± standard error
[8] = Schild pKB, opener PROG, mean ± standard error
[9] = Schild pKB, opener l-Sirenin, mean ± standard error
[10] = average pKB, Schild analysis, averaged across the activators, PROG, PGE1 and l-sirenin, mean ±SD
[11] = KB, Leff-Dougall analysis, averaged across the activators, PROG, PGE1 and l-sirenin
[12] = Leff-Dougall pKB, opener PGE1, from IC50, mean ± SD
[13] = Leff-Dougall pKB, opener PROG, from IC50, mean ± SD
[14] = Leff-Dougall pKB, opener l-Sirenin, from IC50, mean ± SD
[15] = pIC50, inhibition of PGE1-induced calcium influx, opener 10 nM PGE1 (EC80), mean ±SD
[16] = pIC50, inhibition of l-sirenin-induced calcium influx, opener 3 µM l-sirenin (EC80), mean ±SD

| Structure (SMILES) | EC50 (CatSper [3]; [6]) [µM] | Emax (CatSper [3]) [%] | Kb (CatSper [4]; [7]) [µM] | Kb (CatSper [4]; [8]) [µM] | Kb (CatSper [4]; [9]) [µM] | Kb (CatSper [4]; [10]) [µM] | Kb (CatSper [5]; [11]) [µM] | Kb (CatSper [5]; [12]) [µM] | Kb (CatSper [5]; [13]) [µM] | Kb (CatSper [5]; [14]) [µM] | IC50 (CatSper [5]; [15]) [µM] | IC50 (CatSper [5]; [16]) [µM] | effect on [Ca2+]i as activator (CatSper [3]) | effect on total and progressive sperm motility (human sperm) | also measured |
| --- | --- | --- | --- | --- | --- | --- | --- | --- | --- | --- | --- | --- | --- | --- | --- |
| CC(=O)[C@H]1CC[C@H]2[C@@H]3CCC4=CC(=O)CC[C@]4(C)[C@H]3CC[C@]12C [compound 1, progesterone] | 0.00372 | 111 |  |  |  |  |  |  |  |  |  |  |  |  | EC50 (CatSper [1]): 0.042 µM; EC50 (CatSper [2]): 0.0077 µM; EC50 (CatSper [3]; EC50, increase of [Ca2+]i in human sperm): 0.0037 µM; time at which the calcium signal peaked (CatSper [3]; then decayed slowly for up to 300 seconds): ~100 s |
| C[C@]12CCC(=O)C=C1CC[C@@H]1[C@@H]2[C@@H](O)C[C@]2(C=O)[C@@H](C(=O)CO)CC[C@@H]12 [compound 6, aldosterone] |  |  | 724 | 4.17 | 15.1 | 36.3 | 5.1 | 6.03 | 3.47 | 6.46 | 57.5 | 61.7 | did not increase [Ca^2+]i; also recorded: negligible activity | no significant effect |  |
| CC(=O)O[C@]1(C(C)=O)CC[C@H]2[C@@H]3C[C@H](C)C4=CC(=O)CC[C@]4(C)[C@H]3CC[C@@]21C [compound 4, medroxyprogesterone acetate] | > 10 | 17 | 4.17 | 0.646 | 6.03 | 2.51 | 1.6 | 1 | 0.692 | 6.31 | 9.77 | 6.17 |  | reduced total and progressive motility at 30 µM but not at lower concentrations | Kb (CatSper [5]; mean pKB, Leff-Dougall analysis, averaged across the activators, PROG, PGE1 and l-sirenin, mean ±SD): 1.66 µM; effect on [Ca2+]i as activator (CatSper [3]; listed as MPA): little effect on [Ca^2+]i; also recorded: negligible activity |
| C#C[C@]1(O)CC[C@H]2[C@@H]3CCC4=CC(=O)CC[C@@H]4[C@H]3CC[C@@]21CC [compound 5, levonorgestrel] |  | 15 | 437 | 0.158 | 56.2 | 15.8 | 4.5 | 3.16 | 3.39 | 8.51 | 30.2 | 81.3 | negligible activity | no significant effect | EC50 (CatSper [3]): > 10 µM |
